Results reported in ChEMBL document CHEMBL1255410, “Activity of the investigational fluoroquinolone finafloxacin against ciprofloxacin-sensitive and -resistant Acinetobacter baumannii isolates” (2010).
In brackets after ≈: the same amount, converted by molar mass.

Assays:
Assay type in all cases: functional
Acinetobacter baumannii [1] = experiment: Antimicrobial activity against Acinetobacter baumannii isolate 3 at pH 5.8
In short: (§1)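 MIC by agar dilution on Mueller-Hinton agar acidified to pH 5.8 with HCl before antibiotic-containing plates were poured. Agar pH was rechecked once the agar had solidified. Isolates had characterized gyrA/parC genes. Plates for both drugs were made the same day from fresh media, and MICs were read in parallel with the standard-pH set.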

Acinetobacter baumannii [2] = experiment: Antimicrobial activity against Acinetobacter baumannii isolate 15 at pH 7.2
In short: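 MIC by agar dilution on Mueller-Hinton agar under standard conditions (pH 7.2), against isolates with characterized gyrA/parC genes. Agar pH was checked after solidifying. Plates for both drugs were prepared the same day from freshly made media, and MICs were determined simultaneously with the pH 5.8 set.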

Acinetobacter baumannii [3] = experiment: Antimicrobial activity against Acinetobacter baumannii isolate 24 harboring GyrA Ser83-Leu mutation at pH 5.8; in short: as §1
Acinetobacter baumannii [4] = experiment: Antimicrobial activity against Acinetobacter baumannii isolate 50 harboring GyrA Ser83-Leu and ParC Ser80-Leu mutation at pH 5.8
In short: (§2)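 Agar dilution MIC on Mueller-Hinton agar. For the acidic condition, HCl was added to bring the agar to pH 5.8 before pouring the antibiotic plates, and the pH was checked after the agar set. The standard condition was pH 7.2. Both drugs' plates were made the same day from fresh medium, and MICs were read at the same time.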

Acinetobacter baumannii [5] = experiment: Antimicrobial activity against Acinetobacter baumannii isolate 52 harboring GyrA Ser83-Leu and ParC Ser80-Leu mutation at pH 5.8; in short: as §2
Acinetobacter baumannii [6] = experiment: Antimicrobial activity against Acinetobacter baumannii isolate 61 harboring GyrA Ser83-Leu and ParC Ser80-Leu mutation at pH 7.2
In short: (§3)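 Agar dilution MIC on Mueller-Hinton agar under standard conditions (pH 7.2). Antibiotic-containing plates were made the same day from freshly prepared medium. Agar pH was checked after solidifying. Both fluoroquinolones were tested simultaneously against A. baumannii isolates with characterized gyrA/parC genes. MICs are in μg/ml.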

Acinetobacter baumannii [7] = experiment: Antimicrobial activity against Acinetobacter baumannii isolate 13 at pH 5.8; in short: as §1
Acinetobacter baumannii [8] = experiment: Antimicrobial activity against Acinetobacter baumannii isolate 51 harboring GyrA Ser83-Leu and ParC Ser80-Leu mutation at pH 7.2; in short: as §2
Acinetobacter baumannii [9] = experiment: Antimicrobial activity against Acinetobacter baumannii isolate 64 harboring GyrA Ser83-Leu and ParC Ser80-Leu mutation at pH 5.8
In short: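 Agar dilution MIC on Mueller-Hinton agar acidified to pH 5.8 with HCl before the antibiotic-containing plates were poured. Agar pH was checked after solidifying. Plates were made the same day from fresh medium. Both fluoroquinolones were tested simultaneously against A. baumannii isolates with characterized gyrA/parC genes. MICs are in μg/ml.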

Acinetobacter baumannii [10] = experiment: Antimicrobial activity against Acinetobacter baumannii isolate 41 harboring GyrA Ser83-Leu mutation at pH 7.2; in short: as §2
Acinetobacter baumannii [11] = experiment: Antimicrobial activity against adeB overexpressing Acinetobacter baumannii isolate 68 harboring GyrA Ser83-Leu and ParC Ser80-Leu mutation at pH 7.2; in short: as §3
Acinetobacter baumannii [12] = experiment: Antimicrobial activity against Acinetobacter baumannii isolate 47 harboring GyrA Ser83-Leu and ParC Ser80-Phe mutation at pH 7.2; in short: as §2
Acinetobacter baumannii [13] = experiment: Antimicrobial activity against Acinetobacter baumannii isolate 45 harboring GyrA Ser83-Leu and ParC Ser80-Leu mutation at pH 7.2; in short: as §2
Acinetobacter baumannii [14] = experiment: Antimicrobial activity against Acinetobacter baumannii isolate 46 harboring GyrA Ser83-Leu and ParC Ser80-Leu mutation at pH 7.2; in short: as §2

SMILES	MIC (Acinetobacter baumannii [1]) [µg/mL]	MIC (Acinetobacter baumannii [2]) [µg/mL]	MIC (Acinetobacter baumannii [3]) [µg/mL]	MIC (Acinetobacter baumannii [4]) [µg/mL]	MIC (Acinetobacter baumannii [5]) [µg/mL]	MIC (Acinetobacter baumannii [6]) [µg/mL]	MIC (Acinetobacter baumannii [7]) [µg/mL]	MIC (Acinetobacter baumannii [8]) [µg/mL]	MIC (Acinetobacter baumannii [9]) [µg/mL]	MIC (Acinetobacter baumannii [10]) [µg/mL]	MIC (Acinetobacter baumannii [11]) [µg/mL]	MIC (Acinetobacter baumannii [12]) [µg/mL]	MIC (Acinetobacter baumannii [13]) [µg/mL]	MIC (Acinetobacter baumannii [14]) [µg/mL]
O=C(O)c1cn(C2CC2)c2cc(N3CCNCC3)c(F)cc2c1=O [CIPROFLOXACIN]	2 (≈ 6.04 µM)	1 (≈ 3.02 µM)	32 (≈ 96.6 µM)	> 128	> 128	128 (≈ 386 µM)	4 (≈ 12.1 µM)	128 (≈ 386 µM)	> 128	16 (≈ 48.3 µM)	–	–	–	–
N#Cc1c(N2C[C@@H]3NCCO[C@H]3C2)c(F)cc2c(=O)c(C(=O)O)cn(C3CC3)c12 [FINAFLOXACIN]	0.06 (≈ 0.151 µM)	1 (≈ 2.51 µM)	2 (≈ 5.02 µM)	4 (≈ 10 µM)	2 (≈ 5.02 µM)	64 (≈ 161 µM)	0.12 (≈ 0.301 µM)	32 (≈ 80.3 µM)	4 (≈ 10 µM)	16 (≈ 40.2 µM)	64 (≈ 161 µM)	32 (≈ 80.3 µM)	16 (≈ 40.2 µM)	16 (≈ 40.2 µM)
